ChEMBL document CHEMBL4699650, “SAR Investigation and Discovery of Water-Soluble 1-Methyl-1,4-dihydroindeno[1,2-c]pyrazoles as Potent Tubulin Polymerization Inhibitors” (J Med Chem, 2020)

Legend:
HepG2 [1] = test: Induction of apoptosis in human HepG2 cells assessed as late apoptotic cells at 10 nM incubated for 24 hrs by Annexin V-PE and 7-AAD staining based flow cytometry (reference value: 2.33 %); assay type: functional
In short: (§1)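 HepG2 cells seeded at 3 × 10⁵ cells/well, adhered overnight, exposed at 5, 10 or 20 nM for 12 or 24 h. Harvested into Annexin V binding buffer and stained with annexin V-PE and 7-AAD for 15 min at room temperature in the dark, then analysed by flow cytometry. Gates: live (−/−), early apoptotic (+/−), late apoptotic (+/+), necrotic (−/+).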

HepG2 [2] = test: Induction of apoptosis in human HepG2 cells assessed as necrotic cells at 20 nM incubated for 12 hrs by Annexin V-PE and 7-AAD staining based flow cytometry (reference value: 0.55 %); assay type: functional; in short: as §1
HepG2 [3] = test: Antitumor activity against human HepG2 cells xenografted in Balb/c nude mouse assessed as reduction in tumor volume at 5 mg/kg, iv administered every 2 days for 21 days and measured at 3 days interval during compound dosing; assay type: functional; set-up: scale not given: the % may be the effect or the level left; settings: time 21 day
In short: (§2)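 Nude mice received 200 μL PBS containing HepG2 at 1 × 10⁷ cells/mL subcutaneously in the right armpit. Randomised at 90 mm³ tumour volume, five per group. Compound given iv as a 2.0 mg/mL solution in distilled water, 5 or 10 mg/kg every two days for 21 days, with a water vehicle group. Tumour volume (L × W²/2) and body weight recorded every 3 days. Inhibition = (1 − RTV treated/RTV vehicle) × 100%.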

HepG2 [4] = test: Induction of apoptosis in human HepG2 cells assessed as late apoptotic cells at 20 nM incubated for 12 hrs by Annexin V-PE and 7-AAD staining based flow cytometry (reference value: 2.79%); assay type: functional; in short: as §1
HepG2 [5] = test: Induction of apoptosis in human HepG2 cells assessed as live cells at 10 nM incubated for 24 hrs by Annexin V-PE and 7-AAD staining based flow cytometry (reference value: 93.2%); assay type: functional; in short: as §1
HepG2 [6] = test: Induction of cell cycle arrest in human HepG2 cells assessed as accumulation in G2/M phase incubated for 24 hrs by propidium iodide staining based flow cytometry; assay type: functional; settings: dose nM 5-20, time 24.0 hrs
HepG2 [7] = test: Induction of apoptosis in human HepG2 cells assessed as live cells at 20 nM incubated for 12 hrs by Annexin V-PE and 7-AAD staining based flow cytometry (reference value: 92.1%); assay type: functional; in short: as §1
[8] = Lipophilicity, log P of the compound in DMSO and n-octanol at pH 7.4 incubated for 10 hrs under stirred condition by HPLC analysis; assay type: physicochemical; settings: n-octanol / aqueous phase pH 7.4, pH 7.4
In short: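 Partition between n-octanol and water: mixture stirred at room temperature for 10 h, then left at 4 °C overnight. Each phase analysed separately by HPLC on a C18 column. Log P taken from the ratio of peak areas in n-octanol and water.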

HepG2 [9] = test: Antitumor activity against human HepG2 cells xenografted in Balb/c nude mouse assessed as reduction in tumor volume at 10 mg/kg, iv administered every 2 days for 21 days and measured at 3 days interval during compound dosing; assay type: functional; set-up: scale not given: the % may be the effect or the level left; settings: time 21 day; in short: as §2
HepG2 [10] = test: Induction of apoptosis in human HepG2 cells assessed as early apoptotic cells at 10 nM incubated for 12 hrs by Annexin V-PE and 7-AAD staining based flow cytometry (reference value: 4.52%); assay type: functional; in short: as §1
HepG2 [11] = test: Induction of apoptosis in human HepG2 cells assessed as necrotic cells at 20 nM incubated for 24 hrs by Annexin V-PE and 7-AAD staining based flow cytometry (reference value: 0.34 %); assay type: functional; in short: as §1
HepG2 [12] = test: Induction of cell cycle arrest in human HepG2 cells assessed as accumulation in G1 phase at 10 nM incubated for 24 hrs by propidium iodide staining based flow cytometry (reference value: 60.76%); assay type: functional
HepG2 [13] = test: Induction of apoptosis in human HepG2 cells assessed as live cells at 5 nM incubated for 24 hrs by Annexin V-PE and 7-AAD staining based flow cytometry (reference value: 93.2%); assay type: functional; in short: as §1
HepG2 [14] = test: Induction of apoptosis in human HepG2 cells assessed as live cells at 10 nM incubated for 12 hrs by Annexin V-PE and 7-AAD staining based flow cytometry (reference value: 92.1%); assay type: functional; in short: as §1
HepG2 [15] = test: Induction of apoptosis in human HepG2 cells assessed as increase in Bax expression incubated for 24 hrs by Western blot analysis; assay type: functional, cell-based; settings: dose nM 2.5-20, time 24.0 hrs
In short: (§3)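 Lysates (20 μg protein) separated by 10% PAGE and blotted to PVDF. Probed for Bax, Bcl-2, cleaved caspase-3 and cleaved PARP, detected by ECL and quantified by densitometry.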

A549 = test: Antiproliferation activity against human A549 cells assessed as cell growth inhibition measured after 72 hrs by MTT assay; assay type: functional
In short: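 Cells grown in RPMI-1640 with 10% FBS at 37 °C, 5% CO2, seeded at 4−7 × 10³ cells/well and left to adhere overnight. Exposed to a range of concentrations for 72 h, then MTT (2.5 mg/mL stock) added for 4 h. Formazan dissolved in DMSO and absorbance read at 570 nm. GI50 taken as the concentration giving 50% growth inhibition, reported as mean ± SD of at least three independent experiments.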

HepG2 [16] = test: Induction of apoptosis in human HepG2 cells assessed as decrease in Bcl-2 expression incubated for 24 hrs by Western blot analysis; assay type: functional, cell-based; settings: dose nM 2.5-20, time 24.0 hrs; in short: as §3
[17] = Resistance index, ratio of GI50 for antiproliferation activity against human A549/Taxol cells to GI50 for antiproliferation activity against human A549 cells assessed as cell growth inhibition measured after 72 hrs by MTT assay
HepG2 [18] = test: Induction of apoptosis in human HepG2 cells assessed as necrotic cells at 10 nM incubated for 12 hrs by Annexin V-PE and 7-AAD staining based flow cytometry (reference value: 0.55 %); assay type: functional; in short: as §1

- logD at 10 h [8]: 1.7
- GI50 (A549): 3.7 nM
Compound: CCOc1cccc(Nc2nn(C)c3c2Cc2cc(OCC)c(OCCCN)cc2-3)c1
- Activity (HepG2 [1]): 7.19%
- Activity (HepG2 [2]): 1.36%
- Activity (HepG2 [3]): 54%
- Activity (HepG2 [4]): 6.42%
- Activity (HepG2 [5]): 75.5%
- Activity (HepG2 [6]): Dose-dependent effect
- Activity (HepG2 [7]): 77.7%
- Activity (HepG2 [9]): 68%
- Activity (HepG2 [10]): 9.58%
- Activity (HepG2 [11]): 0.71%
- Activity (HepG2 [12]): 17.07%
- Activity (HepG2 [13]): 85.6%
- Activity (HepG2 [14]): 85.2%
- Activity (HepG2 [15]): Dose-dependent effect
- Activity (HepG2 [16]): Dose-dependent effect
- RatioGI50 [17]: 4
- Activity (HepG2 [18]): 0.92%
